Measured values reported in ChEMBL document CHEMBL1131227, “Hydroxyphthalocyanines as potential photodynamic agents for cancer therapy” (1998).
Active and inactive are the calls of the source. The rule behind the calls is not given here.

Tests used:
Mus musculus [1] = test: % EMT-6 tumor necrosis response induced in BALB/c mice after ZnPc and Photofrin-mediated photodynamic therapy (PDT) at a concentration of 1 uM/kg; type: functional
Mus musculus [2] = test: % EMT-6 tumor regression response induced in BALB/c mice after ZnPc and Photofrin-mediated photodynamic therapy (PDT) at a concentration of 2 umol/kg; type: functional
Summary of the method: (§1)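 In male BALB/c mice (18–22 g), intradermal EMT-6 tumors on each hind thigh were grown 6–8 days to 3–5-mm diameter. Mice then received 1 or 2 μmol kg⁻¹ dye i.v. in Cremophor emulsion, with red-light exposure 24 h later. Scored as percent of animals showing complete tumor regression 3 weeks after PDT.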

Mus musculus [3] = test: % EMT-6 tumor regression response induced in BALB/c mice after ZnPc and Photofrin-mediated photodynamic therapy (PDT) at a concentration of 1 uM/kg; type: functional; summary of the method: as §1
EMT6 [4] = test: Light dose required to kill 90% of cells(EMT-6 mammary tumor cell line) after 24 hr incubation with 1 uM concentration; type: functional, Mus musculus
Summary of the method: (§2)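 EMT-6 cells were seeded at 15 × 10³ per well and incubated 1 or 24 h at 37 °C with 1 μM dye from Cremophor emulsion in Waymouth 1% FBS. They were rinsed, refed with 15% FBS, and given red light (10 mW cm⁻²) over 0.1–20 J cm⁻². After overnight incubation, viability was read by MTT (595 nm). LD₉₀ was extrapolated from survival curves, with eightfold replicates per light dose and at least three experiments.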

EMT6 [5] = test: Light dose required to kill 90% of cells(EMT-6 mammary tumor cell line) after 1 hr incubation with 1 uM concentration; type: functional, Mus musculus; summary of the method: as §2
Mus musculus [6] = test: % EMT-6 tumor edema response induced in BALB/c mice after ZnPc and Photofrin-mediated photodynamic therapy (PDT) at a concentration of 1 umol/kg; Light; type: functional, organism-based; conditions: tested as the Zn salt or complex
Summary of the method: (§3)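 Male BALB/c mice (18–22 g), shaved and depilated, bore EMT-6 tumors from intradermal injection of 2 × 10⁵ cells into each hind thigh. At 6–8 days (tumors 3–5-mm diameter, 2–3-mm thick), dye was given i.v. as a Cremophor emulsion (0.2 mL/20 g) at 1 or 2 μmol kg⁻¹. Red light followed 24 h later. Edema was scored 24 h after PDT as light (+), medium (++), important (+++) or extensive (++++).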

EMT6 [7] = test: Drug dose required to kill 90% of cells(EMT-6 mammary tumor cell line) after 24 hr incubation with a fixed fluence of 2.4 J cm-2.; type: functional, Mus musculus
Summary of the method: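 EMT-6 mouse mammary tumour cells were grown in Waymouth's medium with 15% FBS. They were seeded at 15 × 10³ per well overnight, then given dye (Cremophor emulsion diluted in Waymouth 1% FBS) for 1 or 24 h at 37 °C. Cells were rinsed and refed, then exposed to red light (λ > 590 nm, 10 mW cm⁻²) to 2.4 J cm⁻². MTT was read at 595 nm the next day. Dye-free cells set 100% survival.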

Mus musculus [8] = test: % EMT-6 tumor edema response induced in BALB/c mice after ZnPc and Photofrin-mediated photodynamic therapy (PDT) at a concentration of 2 umol/kg; Extensive; type: functional, organism-based; conditions: tested as the Zn salt or complex; summary of the method: as §3
Mus musculus [9] = test: % EMT-6 tumor edema response induced in BALB/c mice after ZnPc and Photofrin-mediated photodynamic therapy (PDT) at a concentration of 1 umol/kg; Extensive; type: functional, organism-based; conditions: tested as the Zn salt or complex; summary of the method: as §3
Mus musculus [10] = species on record: Mus musculus; conditions: BALB/c, 2 umol/kg
EMT6 [11] = conditions: Mus musculus
Mus musculus [12] = test: % EMT-6 tumor edema response induced in BALB/c mice after ZnPc and Photofrin-mediated photodynamic therapy (PDT) at a concentration of 10 uM/kg; type: functional, organism-based; conditions: tested as the Zn salt or complex
Mus musculus [13] = test: % EMT-6 tumor regression response induced in BALB/c mice after ZnPc and Photofrin-mediated photodynamic therapy (PDT) at a concentration of 10 uM/kg; type: functional
Mus musculus [14] = test: % EMT-6 tumor necrosis response induced in BALB/c mice after ZnPc and Photofrin-mediated photodynamic therapy (PDT) at a concentration of 10 uM/kg; type: functional, organism-based; conditions: tested as the Zn salt or complex
[15] = tested on: V-79 (Cricetulus griseus); test: Drug dose required to kill 90% of cells after 1 hr incubation with a fixed fluence of 2.4 J cm-2. (assay with Chinese hamster V-79 fibroblasts)
Mus musculus [16] = test: % EMT-6 tumor edema response induced in BALB/c mice after ZnPc and Photofrin-mediated photodynamic therapy (PDT) at a concentration of 2 umol/kg; Important; type: functional, organism-based; conditions: tested as the Zn salt or complex; summary of the method: as §3
Mus musculus [17] = test: % EMT-6 tumor edema response induced in BALB/c mice after ZnPc and Photofrin-mediated photodynamic therapy (PDT) at a concentration of 1 umol/kg; Important; type: functional, organism-based; conditions: tested as the Zn salt or complex; summary of the method: as §3
[18] = Mus musculus, tested as the Zn salt or complex

| Compound | Tumor response (Mus musculus [1]) [%] | Tumor response (Mus musculus [2]) [%] | Tumor response (Mus musculus [3]) [%] | LD90 (EMT6 [4]) [J cm**-2] | LD90 (EMT6 [5]) [J cm**-2] | LC90 (EMT6 [7]) [nM] | LD90 (EMT6 [4]; [18]) | LC90 (EMT6 [7]; [18]) | further results |
| --- | --- | --- | --- | --- | --- | --- | --- | --- | --- |
| Oc1ccc2c(c1)-c1nc-2nc2[n-]c(nc3nc(nc4[n-]c(n1)c1ccccc41)-c1ccccc1-3)c1ccc(O)cc21.[Zn+2] | 0 | 75 | 0 | 0.4 | 7.5 | 580 |  |  | Tumor response (Mus musculus [6]): Light |
| Oc1ccc2c(c1)-c1nc-2nc2[n-]c(nc3nc(nc4[n-]c(n1)c1ccccc41)-c1ccccc1-3)c1ccccc21.[Zn+2] | 100 | 25 | 12 | 0.15 | 0.4 | 120 |  |  | Tumor response (Mus musculus [8]): Extensive; Tumor response (Mus musculus [9]): Extensive |
| [Zn+2].c1ccc2c(c1)-c1nc-2nc2[n-]c(nc3nc(nc4[n-]c(n1)c1ccccc41)-c1ccccc1-3)c1ccccc21 [(PHTHALOCYANINATO)ZINC(II)] |  | 100 |  |  | 0.14 |  | inactive | inactive | Tumor response (Mus musculus [10]): inactive; LC90 (EMT6 [11]): inactive |
| Oc1ccc2c(c1)-c1nc-2nc2[n-]c(nc3nc(nc4[n-]c(n1)c1ccc(O)cc41)-c1ccc(O)cc1-3)c1ccc(O)cc21.[Zn+2] |  |  |  |  |  |  | inactive | inactive | Activity (Mus musculus [12]): inactive; LD90 (EMT6 [5]; [18]): inactive; Tumor response (Mus musculus [13]): 0%; Tumor response (Mus musculus [14]): inactive; LC90 [15]: >100000 nM |
| Oc1cc2c(cc1O)-c1nc-2nc2[n-]c(nc3nc(nc4[n-]c(n1)c1ccccc41)-c1ccccc1-3)c1ccccc21.[Zn+2] | 62 | 0 | 25 | 0.25 | 2.4 | 300 |  |  | Tumor response (Mus musculus [16]): Important; Tumor response (Mus musculus [17]): Important |
| Oc1ccc2c(c1)-c1nc-2nc2[n-]c(nc3nc(nc4[n-]c(n1)c1ccccc41)-c1ccc(O)cc1-3)c1ccc(O)cc21.[Zn+2] |  |  |  | 0.48 | 19 | 800 |  |  |  |
